The record followed here is ChEMBL document CHEMBL2150896, “Discovery of LASSBio-772, a 1,3-benzodioxole N-phenylpiperazine derivative with potent alpha 1A/D-adrenergic receptor blocking properties” (Eur J Med Chem, 2011).

The target of assay [1] is T1, Alpha-1A adrenergic receptor (Oryctolagus cuniculus) (UniProt O02824).
T1 sequence (whole entry): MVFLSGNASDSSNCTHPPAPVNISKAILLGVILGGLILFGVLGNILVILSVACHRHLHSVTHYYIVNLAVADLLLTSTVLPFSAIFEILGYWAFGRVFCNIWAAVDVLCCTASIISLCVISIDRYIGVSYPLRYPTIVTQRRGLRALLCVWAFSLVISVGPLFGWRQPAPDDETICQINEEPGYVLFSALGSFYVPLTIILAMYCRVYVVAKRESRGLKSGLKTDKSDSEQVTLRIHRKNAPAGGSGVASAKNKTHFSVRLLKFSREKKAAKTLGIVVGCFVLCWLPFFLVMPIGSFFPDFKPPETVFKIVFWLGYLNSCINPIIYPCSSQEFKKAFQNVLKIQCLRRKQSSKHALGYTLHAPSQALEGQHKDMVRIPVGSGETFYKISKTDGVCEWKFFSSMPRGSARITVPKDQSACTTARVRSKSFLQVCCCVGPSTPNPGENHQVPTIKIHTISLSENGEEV
The experiment in a line: Binding affinity to rabbit aorta adrenergic alpha1A receptor assessed as inhibition of phenylephrine-induced constriction after 30 mins. The method, boiled down: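 Rabbit aortic rings (3–4 mm) held in organ bath under 20 mN resting tension, equilibrated 30 min. Cumulative phenylephrine curves (5 × 10⁻⁹–5 × 10⁻⁴ M) run without or with 30 μM antagonist after 30 min preincubation. EC50 from non-linear sigmoidal fit per experiment; concentration ratio r gives KB via Schild equation r − 1 = [B]/KB. Mean ± S.E.M of 4–6 experiments.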

The target of assay [2] is T2, Alpha-1B adrenergic receptor (Rattus norvegicus, UniProt P15823).
T2 sequence (P15823 whole entry): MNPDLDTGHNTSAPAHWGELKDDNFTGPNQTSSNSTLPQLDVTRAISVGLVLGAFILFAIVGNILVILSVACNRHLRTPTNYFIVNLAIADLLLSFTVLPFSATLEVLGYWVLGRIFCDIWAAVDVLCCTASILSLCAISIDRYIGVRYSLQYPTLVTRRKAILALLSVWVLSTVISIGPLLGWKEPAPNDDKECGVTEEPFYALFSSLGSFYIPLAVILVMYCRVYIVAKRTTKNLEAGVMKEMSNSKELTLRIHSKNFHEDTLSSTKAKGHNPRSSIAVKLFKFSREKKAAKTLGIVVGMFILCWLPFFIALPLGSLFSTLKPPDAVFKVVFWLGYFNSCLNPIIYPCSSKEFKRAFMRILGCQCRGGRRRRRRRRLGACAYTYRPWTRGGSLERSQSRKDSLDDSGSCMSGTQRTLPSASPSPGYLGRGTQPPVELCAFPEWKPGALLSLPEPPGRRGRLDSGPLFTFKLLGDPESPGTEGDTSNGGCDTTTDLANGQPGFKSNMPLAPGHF
As to the kind of experiment: Displacement of [3H]prazosin from rat liver adrenergic alpha1B receptor after 45 mins by liquid scintillation counter.

The target in assay [3] is T3, Alpha-1D adrenergic receptor (Rattus norvegicus) (UniProt P23944).
T3 sequence (whole entry): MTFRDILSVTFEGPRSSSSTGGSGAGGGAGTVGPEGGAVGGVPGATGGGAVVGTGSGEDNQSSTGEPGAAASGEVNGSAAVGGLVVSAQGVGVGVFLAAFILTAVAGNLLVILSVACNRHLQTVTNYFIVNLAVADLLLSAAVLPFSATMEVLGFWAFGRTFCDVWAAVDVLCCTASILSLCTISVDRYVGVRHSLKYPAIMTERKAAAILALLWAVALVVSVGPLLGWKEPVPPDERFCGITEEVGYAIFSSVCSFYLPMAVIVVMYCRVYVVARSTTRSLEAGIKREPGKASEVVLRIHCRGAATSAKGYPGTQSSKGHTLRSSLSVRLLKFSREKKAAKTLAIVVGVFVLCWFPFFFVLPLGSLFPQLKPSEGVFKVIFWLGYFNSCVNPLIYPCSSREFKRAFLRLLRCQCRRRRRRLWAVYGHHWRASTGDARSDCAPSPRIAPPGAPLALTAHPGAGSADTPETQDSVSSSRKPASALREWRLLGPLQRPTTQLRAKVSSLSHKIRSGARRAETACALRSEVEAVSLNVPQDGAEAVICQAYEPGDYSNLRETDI
The settings on record: Thoracic aorta.

Assay [4] concerns the target T4, Alpha-1D adrenergic receptor (Rattus norvegicus, UniProt P23944).
T4 sequence (P23944 whole entry): T3 sequence (whole entry)
The experiment in a line: Antagonist activity at adrenergic alpha 1D receptor in rat thoracic aorta assessed as inhibition of noradrenaline-induced contraction after 1 hr. Format: functional, tissue-based. The settings on record: read-out: pA2 (converted).

The next assay has as its system Oryctolagus cuniculus. The experiment in a line: Hypotensive activity in New Zealand albino rabbit adrenergic alpha1 receptor assessed as inhibition of phenylephrine-induced rabbit systemic vascular resistance at 100 ug/kg, iv administered as bolus dose. The class given is functional, organism-based. In outline: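 Anaesthetised New Zealand albino rabbits of either sex (3.0 kg), given pentobarbital 40 mg/kg i.v. plus a 5 mg/kg top-up, tracheotomised, ventilated with room air and paralysed with pancuronium 1 mg/kg i.v. After 15–30 min stabilisation, phenylephrine dose-response curves (0.1–100 μg/kg, i.v.) were run with or without test compound given i.v. (0.1–100 μg/kg). Recording was continuous over 30 min. Systemic vascular resistance = MAP/cardiac output × 80 (dyn s/cm⁵).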

For assay [5], the target named is T1, Alpha-1A adrenergic receptor (Oryctolagus cuniculus). As to the kind of experiment: Ratio of BMY7378 KB to compound KB for rabbit aorta adrenergic alpha1A receptor assessed as inhibition of phenylephrine-induced constriction after 30 mins.
Assay [6] addresses T5, Alpha-1A adrenergic receptor (Rattus norvegicus, UniProt P43140).
T5 sequence (P43140 whole entry): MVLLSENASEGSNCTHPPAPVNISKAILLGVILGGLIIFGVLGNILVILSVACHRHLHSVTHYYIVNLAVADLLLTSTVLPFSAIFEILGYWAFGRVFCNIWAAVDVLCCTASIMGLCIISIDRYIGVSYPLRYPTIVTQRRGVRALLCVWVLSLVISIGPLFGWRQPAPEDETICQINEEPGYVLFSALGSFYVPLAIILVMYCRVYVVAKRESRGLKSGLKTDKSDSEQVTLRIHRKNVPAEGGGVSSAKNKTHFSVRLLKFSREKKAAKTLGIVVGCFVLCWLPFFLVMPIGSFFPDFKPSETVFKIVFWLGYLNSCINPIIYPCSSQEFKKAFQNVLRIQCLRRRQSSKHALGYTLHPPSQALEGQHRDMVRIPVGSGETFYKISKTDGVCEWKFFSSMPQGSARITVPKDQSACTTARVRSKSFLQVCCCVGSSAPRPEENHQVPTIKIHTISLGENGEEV
The experiment in a line: Displacement of [3H]prazosin from rat salivary gland adrenergic alpha 1A receptor after 45 mins by liquid scintillation counter. Background: In a radioligand displacement assay an active substance lowers the binding of a labelled ligand.

Another assay is filed under the species Rattus norvegicus. The experiment in a line: Selectivity ratio of Ki for rat liver adrenergic alpha1B receptor to Ki for rat salivary gland adrenergic alpha 1A. The method, boiled down:
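[3H]-prazosin competition binding on rat liver membranes (α1B) and rat salivary gland membranes (α1A), about 150 µg protein, 45 min at 25 °C in 50 mM TRIS-HCl with 1 mM EDTA, pH 7.4. Radioligand was 0.1 nM (liver) or 0.06 nM (salivary). […] Filtration, then scintillation counting. Ki from IC50 by Cheng–Prusoff; ratio of the two Ki values.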

The source made the active and inactive calls. No cut-off for these calls is given here.

In the case of `c1ccc(N2CCN(CCOc3ccc4c(c3)OCO4)CC2)cc1`, the Kb in assay [1] amounted to 10300 nM.
Same read-out and setting: the value for `Clc1ccc(N2CCN(CCc3ccc4c(c3)OCO4)CC2)cc1` was 1240 nM.
Same read-out and setting: the result for `c1ccc(CCN2CCN(c3ccccc3)CC2)cc1` reads 1460 nM; that for `c1ccc(N2CCN(Cc3ccc4c(c3)OCO4)CC2)cc1`, 25000 nM; that for `c1ccc(CN2CCN(c3ccccc3)CC2)cc1`, 25000 nM.
The same measure, in the same setting: the result for `c1ccc(CCCCN2CCN(c3ccccc3)CC2)cc1` reads 1420 nM.
In the case of `COc1ccc(N2CCN(CCc3ccc4c(c3)OCO4)CC2)cc1`, in assay [1], the Kb was found to be 870 nM.
For the molecule `COc1ccccc1N1CCN(CCCc2ccc3c(c2)OCO3)CC1`, the Kb in assay [1] came to 130 nM.
The same measure, in the same setting: the result for `c1ccc(N2CCN(CCCCc3ccc4c(c3)OCO4)CC2)cc1` reads 9380 nM; that for `c1ccc(N2CCN(CCCc3ccc4c(c3)OCO4)CC2)cc1`, 3800 nM; that for `c1ccc(CCCN2CCN(c3ccccc3)CC2)cc1`, 9380 nM.
In the case of `c1ccc(N2CCN(CCCOc3ccc4c(c3)OCO4)CC2)cc1`, the Kb in assay [1] is 27500 nM.
As for `Fc1ccc(N2CCN(CCc3ccc4c(c3)OCO4)CC2)cc1`, the Kb in assay [1] is 410 nM.
Still for that read-out and setting: the value for `c1ccc(OCCN2CCN(c3ccccc3)CC2)cc1` was 7320 nM.
As to `c1ccc(N2CCN(CCc3ccc4c(c3)OCO4)CC2)cc1`, the Kb in assay [1] amounted to 270 nM.
`COc1ccccc1N1CCN(CCc2ccc3c(c2)OCO3)CC1`: the half-maximal inhibitory concentration (IC50) is 6.03 nM in assay [2] and 0.269 nM in assay [6]. The molecule also showed a Ki in assay [2] of 5.55 nM. Moreover, in assay [3], the pKb was 10.3. Besides, the values for the Kb in assay [4] and in assay [1] were 0.0251 nM and 18 nM, respectively. Moreover, the inhibition entry in the assay on Oryctolagus cuniculus is “Active”. For the same molecule, in assay [5], the Ratio is 80. Also, the Ratio Ki in the assay listed under Rattus norvegicus turned out to be 40.
As for `COc1ccccc1N1CCN(CCN2C(=O)CC3(CCCC3)CC2=O)CC1`, in assay [1], the Kb came out at 1450 nM.
With `COc1cc2nc(N3CCN(C(=O)c4ccco4)CC3)nc(N)c2cc1OC`, the inhibition entry with Oryctolagus cuniculus was “Active”.

In general, IC50 refers to the concentration at which inhibition is half-maximal. Low readings indicate greater potency in that assay, high ones weaker potency in that assay. A word on the Ki: it is a dissociation constant, usually derived from enzyme kinetics or from competition with a known ligand. Lower therefore signals higher affinity. As usually defined, the pKb is the Kb on a negative log10 scale, so that one unit is a factor of ten.
